Key:
Format in all cases: ADME, organism-based
[1] = test system: Mus musculus; assay: Biodistribution of compound (oxidized form) in heart tissue, animals were sacrificed 10 minutes after dosing, in DMSO sol.; details: in vivo
Summary of the method: (§1)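 In female C3H HenMTV⁻ mice (6-8 weeks, 22-25 g; three per time point), compound was injected ip as 500 µL of 40 mM solution. Animals were killed 10 or 60 min later. Brain, heart, liver, kidney, spleen and blood were removed and each homogenized in ice-cold PBS. Nitroxide (oxidized form) was quantified by EPR signal intensity in the half of each homogenate not treated with ferricyanide.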

[2] = test system: Mus musculus; assay: Biodistribution in mice, total concentration of both oxidized and reduced forms in brain tissues, animals were sacrificed 60 minutes after dosing, in DMSO; details: in vivo, 1 h
Summary of the method: (§2)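 Female C3H HenMTV⁻ mice (6-8 weeks old, 22-25 g; three per time point) were given an ip injection of 500 µL of 40 mM compound. They were euthanized at 10 or 60 min. Brain, heart, liver, kidney, spleen and blood were excised and each homogenized in ice-cold PBS. One half of each homogenate received K₃[Fe(CN)₆] (final 1 mM) to oxidize hydroxylamine to nitroxide. Total nitroxide plus hydroxylamine was read from EPR signal intensity.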

[3] = test system: Mus musculus; assay: Biodistribution of compound (total concentration of both oxidized and reduced forms) in blood tissues, animals were sacrificed 60 minutes after dosing, in DMSO; details: in vivo, 1 h
Summary of the method: (§3)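 Female C3H HenMTV⁻ mice (6-8 weeks old, 22-25 g; three per time point) got one i.p. injection of 500 µL of 40 mM compound. They were euthanized at 10 or 60 min. Organs and blood were excised and homogenized separately in ice-cold PBS. One half of each homogenate received K₃[Fe(CN)₆] (final 1 mM) to oxidize hydroxylamine. Total nitroxide plus hydroxylamine was quantified by EPR signal intensity.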

[4] = test system: Mus musculus; assay: Biodistribution in mice as total concentration of both oxidized and reduced forms in kidney and animals were sacrificed 10 minutes after ip dosing, in DMSO solution; details: in vivo; summary of the method: as §2
[5] = test system: Mus musculus; assay: Biodistribution of compound (oxidized form) in spleen tissues, animals were sacrificed 60 minutes after dosing, in DMSO solution; details: in vivo, 1 h; summary of the method: as §1
[6] = test system: Mus musculus; assay: Biodistribution of compound (oxidized form) in blood tissues, animals were sacrificed 60 minutes after dosing, in DMSO solution; details: in vivo, 1 h; summary of the method: as §1
[7] = test system: Mus musculus; assay: Biodistribution of compound (total concentration of both oxidized and reduced forms) in liver tissues, animals were sacrificed 60 minutes after dosing, in DMSO; details: in vivo, 1 h; summary of the method: as §3
[8] = test system: Mus musculus; assay: Biodistribution of compound (total concentration of both oxidized and reduced forms) in heart tissues, animals were sacrificed 10 minutes after dosing, in DMSO; details: in vivo; summary of the method: as §3
[9] = test system: Mus musculus; assay: Biodistribution of compound (oxidized form) in brain tissue, animals were sacrificed 10 minutes after dosing, in DMSO sol.; details: in vivo; summary of the method: as §1
[10] = test system: Mus musculus; assay: Biodistribution of compound (oxidized form) in brain tissues, animals were sacrificed 10 minutes after dosing, in DMSO solution; details: in vivo; summary of the method: as §1
[11] = test system: Mus musculus; assay: Biodistribution of compound (oxidized form) in blood tissue, animals were sacrificed 10 minutes after dosing, in DMSO solution; details: in vivo; summary of the method: as §1
[12] = test system: Mus musculus; assay: Biodistribution of compound (oxidized form) in liver tissues, animals were sacrificed 60 minutes after dosing, in DMSO solution; details: in vivo, 1 h; summary of the method: as §1
[13] = test system: Mus musculus; assay: Biodistribution of compound (oxidized form) in spleen tissue, animals were sacrificed 10 minutes after dosing, in DMSO solution; details: in vivo; summary of the method: as §1
[14] = test system: Mus musculus; assay: Biodistribution of compound (oxidized form) in heart tissue, animals were sacrificed 60 minutes after dosing, in DMSO solution; details: in vivo, 1 h; summary of the method: as §1
[15] = test system: Mus musculus; assay: Biodistribution in mice as total concentration of both oxidized and reduced forms in spleen and animals were sacrificed 10 minutes after ip dosing, in DMSO solution; details: in vivo; summary of the method: as §2
[16] = test system: Mus musculus; assay: Biodistribution of compound (oxidized form) in brain tissue, animals were sacrificed 60 minutes after dosing, in DMSO solution; details: in vivo, 1 h; summary of the method: as §1
[17] = test system: Mus musculus; assay: Biodistribution of compound (total concentration of both oxidized and reduced forms) in heart tissues, animals were sacrificed 60 minutes after dosing, in DMSO; details: in vivo, 1 h; summary of the method: as §3
[18] = test system: Mus musculus; assay: Biodistribution of compound (total concentration of both oxidized and reduced forms) in kidney tissues, animals were sacrificed 60 minutes after dosing, in DMSO; details: in vivo, 1 h; summary of the method: as §3
[19] = test system: Mus musculus; assay: Biodistribution of compound (oxidized form) in kidney tissue, animals were sacrificed 10 minutes after dosing, in DMSO solution; details: in vivo; summary of the method: as §1
[20] = test system: Mus musculus; assay: Biodistribution of compound (oxidized form) in liver tissue, animals were sacrificed 10 minutes after dosing, in DMSO sol.; details: in vivo; summary of the method: as §1
[21] = test system: Mus musculus; assay: Biodistribution in mice as total concentration of both oxidized and reduced forms in blood and animals were sacrificed 10 minutes after ip dosing, in DMSO solution; details: in vivo; summary of the method: as §2
[22] = test system: Mus musculus; assay: Biodistribution in mice as total concentration of both oxidized and reduced forms in liver and animals were sacrificed 10 minutes after ip administration in DMSO solution; details: in vivo; summary of the method: as §2
[23] = test system: Mus musculus; assay: Biodistribution of compound (oxidized form) in kidney tissue, animals were sacrificed 60 minutes after dosing, in DMSO solution; details: in vivo, 1 h; summary of the method: as §1
[24] = test system: Mus musculus; assay: Biodistribution of compound (total concentration of both oxidized and reduced forms) in spleen tissues, animals were sacrificed 60 minutes after dosing, in DMSO; details: in vivo, 1 h; summary of the method: as §3
[25] = species on record: Mus musculus; assay: Biodistribution of compound (oxidized form) in blood tissue; details: in vivo; summary of the method: as §1
[26] = species on record: Mus musculus; assay: Biodistribution of compound (total concentration of both oxidized and reduced forms) in brain tissues; details: in vivo; summary of the method: as §3
[27] = test system: Mus musculus; assay: Biodistribution of compound (oxidized form) in kidney tissue, animals were sacrificed 60 minutes after dosing, in DMSO; details: in vivo, 1 h; summary of the method: as §1
[28] = test system: Mus musculus; assay: Biodistribution of compound (oxidized form) in brain tissue, animals were sacrificed 60 minutes after dosing, in DMSO; details: in vivo, 1 h; summary of the method: as §1
[29] = species on record: Mus musculus; assay: Biodistribution of compound (oxidized form) in kidney tissue; details: in vivo; summary of the method: as §1
[30] = species on record: Mus musculus; assay: Biodistribution of compound (oxidized form) in liver tissue; details: in vivo; summary of the method: as §1
[31] = species on record: Mus musculus; assay: Biodistribution of compound (oxidized form) in spleen tissue; details: in vivo; summary of the method: as §1
[32] = species on record: Mus musculus; assay: Biodistribution of compound (total concentration of both oxidized and reduced forms) in heart tissues; details: in vivo; summary of the method: as §3
[33] = species on record: Mus musculus; assay: Biodistribution of compound (total concentration of both oxidized and reduced forms) in spleen; details: in vivo; summary of the method: as §3
[34] = species on record: Mus musculus; assay: Biodistribution of compound (total concentration of both oxidized and reduced forms) in kidney; details: in vivo; summary of the method: as §3
[35] = test system: Mus musculus; assay: Biodistribution of compound (total concentration of both oxidized and reduced forms) in brain tissues, animals were sacrificed 60 minutes after dosing, in DMSO; details: in vivo, 1 h; summary of the method: as §3
[36] = test system: Mus musculus; assay: Biodistribution of compound (total concentration of both oxidized and reduced forms) in kidney tissues, animals were sacrificed 60 minutes after dosing in DMSO; details: in vivo, 1 h; summary of the method: as §3
[37] = species on record: Mus musculus; assay: Biodistribution of compound (oxidized form) in heart tissue of mice; details: in vivo; summary of the method: as §1
[38] = test system: Mus musculus; assay: Biodistribution of compound (oxidized form) in liver tissues, animals were sacrificed 60 minutes after dosing, in DMSO; details: in vivo, 1 h; summary of the method: as §1
[39] = test system: Mus musculus; assay: Biodistribution of compound (oxidized form) in heart tissue, animals were sacrificed 60 minutes after dosing, in DMSO; details: in vivo, 1 h; summary of the method: as §1
[40] = test system: Mus musculus; assay: Biodistribution of compound (oxidized form) in blood tissues, animals were sacrificed 60 minutes after dosing, in DMSO; details: in vivo, 1 h; summary of the method: as §1
[41] = test system: Mus musculus; assay: Biodistribution of compound (total concentration of both oxidized and reduced forms) in spleen tissues, animals were sacrificed 60 minutes after dosing in DMSO; details: in vivo, 1 h; summary of the method: as §3
[42] = species on record: Mus musculus; assay: Biodistribution of compound (oxidized form) in brain tissue of mice; details: in vivo; summary of the method: as §1
[43] = species on record: Mus musculus; assay: Biodistribution of compound (total concentration of both oxidized and reduced forms) in blood; details: in vivo; summary of the method: as §3
[44] = species on record: Mus musculus; assay: Biodistribution of compound (total concentration of both oxidized and reduced forms) in liver; details: in vivo; summary of the method: as §3
[45] = test system: Mus musculus; assay: Biodistribution of compound (oxidized form) in spleen tissues, animals were sacrificed 60 minutes after dosing, in DMSO; details: in vivo, 1 h; summary of the method: as §1

COC(=O)C1CC(C)(C)N(OC(C)=O)C1(C)C (stereo not drawn)
Biodistribution [1]: 0 nM (g of tissue)-1 | Biodistribution [2]: 25 nM (g of tissue)-1 | Biodistribution [3]: 25 nM (g of tissue)-1 | Biodistribution [4]: 400 nM (g of tissue)-1 | Biodistribution [5]: 0 nM (g of tissue)-1 | Biodistribution [6]: 0 nM (g of tissue)-1 | Biodistribution [7]: 30 nM (g of tissue)-1 | Biodistribution [8]: 100 nM (g of tissue)-1 | Biodistribution [9]: 2 nM (g of tissue)-1 | Biodistribution [10]: 0 nM (g of tissue)-1 | Biodistribution [11]: 0 nM (g of tissue)-1 | Biodistribution [12]: 0 nM (g of tissue)-1 | Biodistribution [13]: 0 nM (g of tissue)-1 | Biodistribution [14]: 0 nM (g of tissue)-1 | Biodistribution [15]: 100 nM (g of tissue)-1 | Biodistribution [16]: 5 nM (g of tissue)-1 | Biodistribution [17]: 25 nM (g of tissue)-1 | Biodistribution [18]: 25 nM (g of tissue)-1 | Biodistribution [19]: 0 nM (g of tissue)-1 | Biodistribution [20]: 0 nM (g of tissue)-1 | Biodistribution [21]: 100 nM (g of tissue)-1 | Biodistribution [22]: 50 nM (g of tissue)-1 | Biodistribution [23]: 0 nM (g of tissue)-1 | Biodistribution [24]: 25 nM (g of tissue)-1

CC(=O)OCOC(=O)C1CC(C)(C)N(OC(C)=O)C1(C)C (stereo not drawn)
Biodistribution [25]: 50 nM (g of tissue)-1 | Biodistribution [26]: 0 nM (g of tissue)-1 | Biodistribution [3]: 400 nM (g of tissue)-1 | Biodistribution [27]: 40 nM (g of tissue)-1 | Biodistribution [28]: 0 nM (g of tissue)-1 | Biodistribution [7]: 250 nM (g of tissue)-1 | Biodistribution [29]: 50 nM (g of tissue)-1 | Biodistribution [30]: 100 nM (g of tissue)-1 | Biodistribution [31]: 40 nM (g of tissue)-1 | Biodistribution [32]: 250 nM (g of tissue)-1 | Biodistribution [33]: 750 nM (g of tissue)-1 | Biodistribution [34]: 2500 nM (g of tissue)-1 | Biodistribution [35]: 0 nM (g of tissue)-1 | Biodistribution [36]: 2500 nM (g of tissue)-1 | Biodistribution [37]: 10 nM (g of tissue)-1 | Biodistribution [17]: 250 nM (g of tissue)-1 | Biodistribution [38]: 20 nM (g of tissue)-1 | Biodistribution [39]: 5 nM (g of tissue)-1 | Biodistribution [40]: 20 nM (g of tissue)-1 | Biodistribution [41]: 150 nM (g of tissue)-1 | Biodistribution [42]: 0 nM (g of tissue)-1 | Biodistribution [43]: 750 nM (g of tissue)-1 | Biodistribution [44]: 250 nM (g of tissue)-1 | Biodistribution [45]: 20 nM (g of tissue)-1

Source: ChEMBL document CHEMBL1135423, “Acyl-protected hydroxylamines as spin label generators for EPR brain imaging” (J Med Chem, 2002)
